The values below come from ChEMBL document CHEMBL3271963, “Relationship between analgetic ED50 dose and time-course brain levels N-alkylnormeperidine homologues” (J Med Chem, 1976).

The subject of data set [1] is Mus musculus. Briefly: Analgetic potency in iv dosed Swiss-Webster mouse. It counts as functional.
For data set [2], the system named is Brain. Briefly: Drug uptake in iv dosed Swiss-Webster mouse brain measured per gram of tissue. To be noted: in vivo. It counts as ADME, organism-based. In short, it runs like this:
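Mice received a single iv bolus of the ³H-labelled compound into the tail vein (0.033 ml/10 g). Whole brains were removed at 5, 10, 20, 30 and 45 min (n = 6 per point) and homogenised in 0.01 N HCl with unlabelled carriers and a [¹⁴C]-N-butylnormeperidine internal standard. Samples were basified to pH 12, extracted into benzene and run on TLC. Levels came from ³H/¹⁴C ratios against a standard curve, expressed per gram, with area under the concentration-time curve.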

For data set [3], the system named is Mus musculus. Briefly: Analgetic potency in iv dosed Swiss-Webster mouse relative to meperidine. It is filed as functional.
The test system of data set [4] is Liver. The data set can be described thus: Drug metabolism in iv dosed Swiss-Webster mouse liver measured per gram of tissue over 5 to 45 mins. It is filed as ADME, organism-based. To be noted: in vivo. In outline:
(§1)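 Mice received a single iv bolus of the ³H-labelled N-alkylnormeperidine into the lateral tail vein (0.033 ml/10 g), with 6 animals per time point. Livers were taken at 5, 10, 20, 30 and 45 min, homogenised in 0.01 N HCl, and spiked with unlabelled parent, normeperidine and a [¹⁴C] internal standard. Samples were basified to pH 12, extracted into C₆H₆ and separated by TLC. Parent and normeperidine were quantified by ³H/¹⁴C ratio, corrected for 5.8% (v/w) residual blood, and integrated over 5–45 min.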

For data set [5], the system named is Liver. The data set can be described thus: Drug metabolism in iv dosed Swiss-Webster mouse liver assessed as norme-peridine concentration measured per gram of tissue over 5 to 45 mins. It counts as ADME, organism-based. To be noted: in vivo. In outline:
as §1

For orientation: ED50 means the midpoint of the dose-response relation. Low readings indicate an effect at a small dose, high ones a need for a large dose. In data set [1], `CCCN1CCC(C(=O)OCC)(c2ccccc2)CC1.Cl` displayed an ED50 of 45.9 µmol/kg. The compound also showed a Drug uptake in data set [2] of 828 nmol·min/g. For the same compound, the Ratio in data set [3] is 0.7. The Drug metabolism in data set [4] was 263.3 nmol·min; in data set [5], 917.7 nmol·min.

In the case of `CCCCN1CCC(C(=O)OCC)(c2ccccc2)CC1.Cl`, the ED50 in data set [1] worked out at 19.1 µmol/kg. Besides, the Drug uptake in data set [2] was 274 nmol·min/g. Further, in data set [3], the Ratio was 1.7. Moreover, the Drug metabolism in data set [4] was determined as 83.8 nmol·min; in data set [5], 121.7 nmol·min.

In data set [1], `CCCCCCN1CCC(C(=O)OCC)(c2ccccc2)CC1.Cl` showed an ED50 of 3.7 µmol/kg. Also, the Drug uptake in data set [2] turned out to be 126 nmol·min/g. Moreover, in data set [3], the Ratio came to 8.8. In addition, the Drug metabolism in data set [4] came out at 153.3 nmol·min; in data set [5], 17.9 nmol·min.

As for `CCOC(=O)C1(c2ccccc2)CCN(C)CC1.Cl` [MEPERIDINE HYDROCHLORIDE], in data set [1], the 50% effect level (ED50) was put at a dose of 32.8 µmol/kg. Also, the Drug metabolism was determined as 926.7 nmol·min in data set [4] and 1733.1 nmol·min in data set [5].
